Laboratory results reported in article PMC3034734 (Chemistry & biology, 2009).
Positions count from the first letter of the chain named. Like-named read-outs stand apart in the source and are kept apart here.

Legend:
[1] = molecular target: T1, purified recombinant rat MGL (Rattus norvegicus, UniProt Q8R431); assay: Inhibition of purified recombinant MGL; format: biochemical
T1 sequence (Q8R431 1-303): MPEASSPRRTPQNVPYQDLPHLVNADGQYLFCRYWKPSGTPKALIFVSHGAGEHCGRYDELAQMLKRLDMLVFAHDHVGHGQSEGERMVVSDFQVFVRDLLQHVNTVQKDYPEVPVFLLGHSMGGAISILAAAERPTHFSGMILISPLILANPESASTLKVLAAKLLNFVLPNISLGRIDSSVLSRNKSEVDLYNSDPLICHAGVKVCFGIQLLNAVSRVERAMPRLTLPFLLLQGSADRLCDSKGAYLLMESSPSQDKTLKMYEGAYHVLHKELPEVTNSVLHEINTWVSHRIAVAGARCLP

[2] = test system: primary cultures of rat cortical neurons; assay: 2-AG and PEA levels in primary cultures of rat cortical neurons; format: cell-based
non-purified HeLa MGL = molecular target: T2, non-purified HeLa MGL (Rattus norvegicus, UniProt Q8R431); assay: Michaelis-Menten kinetic analysis of the MGL reaction; format: biochemical; details: for Vmax of MGL in presence of inhibitor: vehicle 200±20; for Mechanism of MGL inhibition: from rapid dilution and kinetic experiments
T2 sequence (Q8R431 1-303): T1 sequence (Q8R431 1-303)

rat ABHD12 = molecular target: T3, rat ABHD12 (Rattus norvegicus, UniProt Q6AYT7); assay: ABHD12 activity assay; format: biochemical; details: in vitro
T3 sequence (Q6AYT7 1-398): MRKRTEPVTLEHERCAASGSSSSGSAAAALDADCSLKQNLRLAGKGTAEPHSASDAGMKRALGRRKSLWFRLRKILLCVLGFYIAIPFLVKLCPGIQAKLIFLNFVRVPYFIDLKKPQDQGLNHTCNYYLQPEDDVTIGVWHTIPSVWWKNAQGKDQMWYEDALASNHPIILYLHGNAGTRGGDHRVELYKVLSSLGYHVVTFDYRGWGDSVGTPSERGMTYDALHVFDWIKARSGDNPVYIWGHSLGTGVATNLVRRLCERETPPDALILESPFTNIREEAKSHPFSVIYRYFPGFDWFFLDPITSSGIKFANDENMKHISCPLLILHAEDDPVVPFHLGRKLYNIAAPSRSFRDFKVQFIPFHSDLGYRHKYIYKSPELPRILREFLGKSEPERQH
Method in brief: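 Rat full-length ABHD12 (V5-tagged) transiently expressed in HeLa cells, harvested at 48 h, and homogenised in 50 mM Tris-Cl pH 8.0 with 0.32 M sucrose. Modified MGL assay run at pH 7.5 with 3 μg protein per reaction for 30 min at 37°C. Samples extracted; product (m/z 281) quantified by negative-ion ESI LC/MS in SIM mode against heptadecanoic acid standard.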

MGL C201G mutant = molecular target: T4, MGL C201G mutant (Rattus norvegicus, UniProt Q8R431, C201G); assay: Inhibition of MGL C201G mutant in HeLa cell extracts; format: biochemical
T4 sequence (Q8R431 1-303 C201G): T1 sequence (Q8R431 1-303) with C201G

MGL C208G mutant = molecular target: T5, MGL C208G mutant (Rattus norvegicus, UniProt Q8R431, C208G); assay: Inhibition of MGL C208G mutant in HeLa cell extracts; format: biochemical
T5 sequence (Q8R431 1-303 C208G): T1 sequence (Q8R431 1-303) with C208G

purified MGL = purified MGL (Rattus norvegicus, UniProt Q8R431); format: biochemical
[3] = molecular target: T6, non-purified HeLa MGL (wild-type) (Rattus norvegicus, UniProt Q8R431); assay: Inhibition of non-purified MGL; format: biochemical
T6 sequence (Q8R431 1-303): T1 sequence (Q8R431 1-303)

[4] = molecular target: T7, rat recombinant N-acylethanolamide acid amidase (Rattus norvegicus, UniProt Q5KTC7); assay: NAAA activity assay; format: biochemical; details: in vitro, Table S1
T7 sequence (Q5KTC7 131-362 limits assumed): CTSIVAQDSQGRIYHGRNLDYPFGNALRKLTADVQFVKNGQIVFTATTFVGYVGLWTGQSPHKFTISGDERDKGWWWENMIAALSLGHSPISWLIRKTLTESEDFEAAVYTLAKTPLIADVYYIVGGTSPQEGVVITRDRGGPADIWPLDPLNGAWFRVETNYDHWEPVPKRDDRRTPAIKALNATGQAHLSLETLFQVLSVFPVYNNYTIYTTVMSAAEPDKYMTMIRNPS
T7 sequence (Q5KTC7 34-130 limits assumed): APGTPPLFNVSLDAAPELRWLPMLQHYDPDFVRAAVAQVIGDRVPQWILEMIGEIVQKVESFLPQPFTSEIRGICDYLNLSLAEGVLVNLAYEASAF
Method in brief: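 Rat NAAA (Flag-tagged) from stably transfected HEK293 cells (G418 0.3 mg/ml), prepared by sonication, differential centrifugation, freeze-thaw and 105,000 × g supernatant. 50 μM heptadecenoylethanolamide incubated with 10 μg protein in 50 mM sodium phosphate pH 5.0, 0.1% Triton X-100, 3 mM DTT, 30 min at 37°C. Stopped with cold methanol containing heptadecanoic acid; product (m/z 267) measured by LC/MS SIM.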

rat brain FAAH = molecular target: T8, rat brain FAAH (Rattus norvegicus, UniProt P97612); assay: FAAH activity in rat brain homogenates; format: biochemical; details: in vitro, Table S1
T8 sequence (P97612 1-579): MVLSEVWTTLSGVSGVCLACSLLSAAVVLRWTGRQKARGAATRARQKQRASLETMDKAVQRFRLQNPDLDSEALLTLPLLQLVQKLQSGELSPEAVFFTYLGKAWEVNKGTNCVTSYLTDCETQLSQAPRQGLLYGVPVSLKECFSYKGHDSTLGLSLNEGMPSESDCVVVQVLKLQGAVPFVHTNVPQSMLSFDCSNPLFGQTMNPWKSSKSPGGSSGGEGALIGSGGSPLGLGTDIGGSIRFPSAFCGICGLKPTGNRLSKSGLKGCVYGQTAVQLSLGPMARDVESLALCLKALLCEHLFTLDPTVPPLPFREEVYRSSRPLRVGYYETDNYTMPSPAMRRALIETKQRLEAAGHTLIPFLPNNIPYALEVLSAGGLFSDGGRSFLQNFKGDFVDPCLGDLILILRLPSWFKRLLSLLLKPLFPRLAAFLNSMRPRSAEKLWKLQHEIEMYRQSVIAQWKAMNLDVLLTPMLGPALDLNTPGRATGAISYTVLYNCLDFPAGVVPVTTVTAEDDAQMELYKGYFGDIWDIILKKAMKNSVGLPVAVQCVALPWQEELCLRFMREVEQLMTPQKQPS

rat ABHD6 = molecular target: T9, rat ABHD6 (Rattus norvegicus, UniProt Q5XI64); assay: ABHD6 activity assay; format: biochemical
T9 sequence (Q5XI64 1-337): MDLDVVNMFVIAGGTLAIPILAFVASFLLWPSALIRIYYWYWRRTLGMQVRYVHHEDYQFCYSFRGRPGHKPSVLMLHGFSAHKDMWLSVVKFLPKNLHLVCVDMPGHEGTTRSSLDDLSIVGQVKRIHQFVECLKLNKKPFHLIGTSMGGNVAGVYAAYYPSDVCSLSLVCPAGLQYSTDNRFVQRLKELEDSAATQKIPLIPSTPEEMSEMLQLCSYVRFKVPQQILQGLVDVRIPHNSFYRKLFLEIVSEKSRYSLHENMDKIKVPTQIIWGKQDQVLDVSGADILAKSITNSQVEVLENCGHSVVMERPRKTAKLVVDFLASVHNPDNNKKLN

MGL Cys32 mutant = molecular target: T10, MGL Cys32 mutant (Rattus norvegicus, UniProt Q8R431, C32G); assay: Inhibition of MGL Cys32 mutant; format: biochemical; details: data not shown
T10 sequence (Q8R431 1-303 C32G): T1 sequence (Q8R431 1-303) with C32G

[5] = test system: rat brain diacylglycerol lipase; assay: DGL activity in rat brain homogenates; format: biochemical; details: in vitro, Table S1
[6] = IC50, inhibition of non-purified MGL, cell lysates of MGL-transfected HeLa cells
[7] = IC50, wild-type MGL in HeLa cell extracts, wt control of the mutational analysis

Question: Which IC50 [1] does the source give for `CC1=C(O)C(=O)C=C2C1=CC=C1[C@@]2(C)CC[C@@]2(C)[C@@H]3C[C@](C)(C(=O)O)CC[C@]3(C)CC[C@]12C` [Celastrol] here?
Answer: Its IC50 is 1.6 ± 0.4 µM.

Question: Which IC50 [1] does the source give for `Cc1c(O)c(O)cc2c1CC=C1[C@@]2(C)CC[C@@]2(C)[C@@H]3C[C@](C)(C(=O)O)CC[C@]3(C)CC[C@]12C` [Dihydrocelastrol] here?
Answer: The IC50 was 15 ± 4 µM.

Question: For `CC(=O)Oc1cc2c(c(C)c1OC(C)=O)CC=C1[C@@]2(C)CC[C@@]2(C)C3C[C@](C)(C(=O)O)CC[C@]3(C)CC[C@]12C` (some centres unmarked) [Dihydrocelastryl Diacetate], which IC50 ([1]; read-out: IC50, inhibition of purified recombinant MGL) is on record?
Answer: The IC50 was 15 ± 3 µM.

Question: For `CCCCC/C=C\C/C=C\C/C=C\C/C=C\CCCCN1C(=O)C=CC1=O` [N-arachidonylmaleimide, reference compound], which “Effect on 2-AG levels” value [2] is on record?
Answer: The value was “increased”.

Question: What about the “Effect on PEA levels” value [2] of the same compound?
Answer: Its value is “increased”.

Question: With `COC(=O)[C@]1(C)CC[C@]2(C)CC[C@]3(C)C4=CC=C5C(=CC(=O)C(O)=C5C)[C@]4(C)CC[C@@]3(C)[C@@H]2C1` [Pristimerin] as the compound, how does the “Vmax of MGL in presence of inhibitor” value (non-purified HeLa MGL; 100 nM inhibitor) read?
Answer: Its value is 174 ± 7 pmol/min/µg.

Question: And the “Vmax of MGL in presence of inhibitor” value (non-purified HeLa MGL; 300 nM inhibitor)?
Answer: Its value is 104 ± 7 pmol/min/µg.

Question: What about the “Vmax of MGL in presence of inhibitor” value (non-purified HeLa MGL; 500 nM inhibitor) of the same compound?
Answer: Its value is 51 ± 18 pmol/min/µg.

Question: What about the “Mechanism of MGL inhibition” value (non-purified HeLa MGL) of the same compound?
Answer: Its value is “rapid, reversible and non-competitive”.

Question: What about the “Effect on ABHD12 activity” value (rat ABHD12) of the same compound?
Answer: Its value is “did not affect the activity”.

Question: What about the “Effect of Cys201 mutation on inhibitory potency” value (MGL C201G mutant; C201G vs wt, HeLa cell extracts) of the same compound?
Answer: The value was “without affecting the potency”.

Question: And the IC50 (MGL C208G mutant)?
Answer: The IC50 was 1.18 ± 0.174 µM.

Question: What about the “Time-course of MGL inhibition” value (purified MGL) of the same compound?
Answer: The value was “almost immediate blockade of MGL activity”.

Question: And the IC50 [3, 6]?
Answer: The IC50 was 0.398 ± 0.068 µM.

Question: What about the IC50 [3, 7] of the same compound?
Answer: The IC50 was 0.35 ± 0.037 µM.

Question: And the “Effect on N-acylethanolamide acid amidase activity” value [4]?
Answer: The value was “no significant effect”.

Question: And the “Effect on FAAH activity” value (rat brain FAAH)?
Answer: Its value is “no significant effect”.

Question: And the “Effect on PEA levels” value ([2]; 1 μM, 30 min)?
Answer: The value was “not accompanied by any significant changes”.

Question: What about the “Cellular 2-AG concentrations” value ([2]; 1 μM, 30 min, over vehicle-treated neurons) of the same compound?
Answer: Its value is 1.6±0.1 fold change.

Question: What about the IC50 (rat ABHD6) of the same compound?
Answer: Its IC50 is 0.098 ± 0.008 µM.

Question: What about the “Effect of Cys32 mutation on activity of inhibitor” value (MGL Cys32 mutant) of the same compound?
Answer: Its value is “did not influence the activity”.

Question: What about the “Effect on diacylglycerol lipase activity” value [5] of the same compound?
Answer: The value was “no significant effect”.

Question: With `COC(=O)[C@]1(C)CC[C@]2(C)CC[C@]3(C)C4=CCc5c(cc(O)c(O)c5C)[C@]4(C)CC[C@@]3(C)[C@@H]2C1` [Pristimerol] as the compound, how does the IC50 [1] read?
Answer: Its IC50 is 4 ± 0.5 µM.

Question: `CC(C)=CCC[C@@H](C)[C@@H]1CC[C@]2(C)C3=C(CC[C@@]12C)[C@@]1(C)CC[C@H](O)C(C)(C)[C@@H]1CC3` [euphol] was tested. Which “Mechanism of MGL inhibition” value (non-purified HeLa MGL) did it give?
Answer: Its value is “reversible and non-competitive”.

Question: What about the IC50 (MGL C201G mutant) of the same compound?
Answer: Its IC50 is 2.6 ± 0.2 µM.

Question: What about the “Effect of Cys208 replacement on concentration-response curve” value (MGL C208G mutant; C208G vs wt, HeLa cell extracts) of the same compound?
Answer: The value was “no effect”.

Question: And the IC50 [3, 6]?
Answer: The IC50 was 0.882 ± 0.078 µM.

Question: What about the IC50 [3, 7] of the same compound?
Answer: Its IC50 is 0.513 ± 0.009 µM.

Question: What about the “Effect on PEA levels” value ([2]; 10 μM, 30 min, data not shown) of the same compound?
Answer: The value was “small, non-significant change”.

Question: What about the “Cellular 2-AG levels” value ([2]; 10 μM, 30 min, over vehicle-treated neurons) of the same compound?
Answer: Its value is 1.2±0.2 fold change.

Question: And the IC50 (rat ABHD6)?
Answer: The IC50 was 9 ± 1 µM.

Question: And the “Effect of Cys32 mutation on activity of inhibitor” value (MGL Cys32 mutant)?
Answer: The value was “did not influence the activity”.
